Assay results reported in ChEMBL document CHEMBL1124929, “Indolo[2,1-a]isoquinolines. Syntheses, steroid hormone receptor binding affinities, and cytostatic activity” (1990).

Tests used:
[1] = target: T1, Androgen Receptor (Bos taurus) (UniProt Q5EM59); assay: Relative binding affinities (RBA) for Androgen receptor (AR)
T1 sequence (whole entry): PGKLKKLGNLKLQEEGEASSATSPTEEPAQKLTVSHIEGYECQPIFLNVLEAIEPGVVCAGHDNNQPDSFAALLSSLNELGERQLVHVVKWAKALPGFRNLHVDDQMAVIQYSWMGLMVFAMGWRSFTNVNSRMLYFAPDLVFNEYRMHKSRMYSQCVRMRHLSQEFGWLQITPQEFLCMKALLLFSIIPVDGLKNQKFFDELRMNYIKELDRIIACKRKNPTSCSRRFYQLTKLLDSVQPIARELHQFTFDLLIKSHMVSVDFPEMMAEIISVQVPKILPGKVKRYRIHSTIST
Procedure, shortened: (§1)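 Receptor source was calf uterine cytosol (105000g supernatant, 3 mg/mL protein in assay). Buffers were Tris/EDTA pH 7.4, with NaN₃ for ER, molybdate/glycerol for AR, and sucrose for PR. Tracers were 1 nM [³H]estradiol, [³H]mibolerone or [³H]Org 2058. Incubation was at 0–4 °C for 16 h (ER) or 2 h (AR, PR), with 4–6 competitor concentrations. Nonspecific binding used 2 µM of the unlabeled hormone. Separation was by dextran-coated charcoal. RBA is the ratio of IC50 values for hormone and compound ×100, mean of two triplicate experiments.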

[2] = target: Estrogen receptor (Bos taurus) (UniProt Q9XSB5+P49884); assay: Relative binding affinity(RBA) for 50% displacement of [3H]-estradiol from Estrogen receptor compared to 17-beta-estradiol; assay type: protein assay; procedure, shortened: as §1
[3] = species on record: Bos taurus; assay: Relative binding affinity(RBA) as ratio of progesterone and compound required to displace [3H]-org 2058 binding to Progesterone receptor by 50%; procedure, shortened: as §1
[4] = target: T1, Androgen Receptor (Bos taurus); assay: Relative binding affinity(RBA) for 50% displacement of [3H]mibolerone from Androgen receptor compared to testorone; procedure, shortened: as §1
[5] = test system: MDA-MB-231; assay: Effect on [3H]thymidine incorporation into MDA-MB 231 human breast cancer cells at 1x10E-5 M; assay type: functional
Procedure, shortened: (§2)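 Cells were seeded at ~2 × 10⁴ per well, treated from the next day in 0.1% DMSO, with DMSO controls. MCF-7 cells were held in charcoal-stripped NCS for 2 weeks, treated for 5 days and re-dosed on day 4. MDA-MB 231 cells were grown in McCoy 5a/10% NCS and treated for 2 days. At the end, 1 µCi [³H]thymidine per well was added for 2 h. Result is % T/C, mean of three experiments × six dishes.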

[6] = test system: MDA-MB-231; assay: Effect on [3H]-thymidine incorporation into MDA-MB 231 human breast cancer cells at 1x10E-6M; assay type: functional; procedure, shortened: as §2
[7] = test system: MDA-MB-231; assay: Cytostatic effect on hormone-independent MDA-MB 231 human breast cancer cell proliferation at5x10E-6M; assay type: functional
Procedure, shortened: (§3)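 Cells were plated at about 2 × 10⁴ per well in six-well dishes. MCF-7 cells were grown in modified improved MEM with 5% NCS, switched to charcoal-treated NCS two weeks before the test, and exposed for 5 days with a re-dose on day 4. MDA-MB 231 cells were grown in McCoy 5a with 10% NCS and exposed for 2 days. Compounds were given 1 day after plating in 0.1% DMSO, with DMSO-matched controls. Read-out was cell number as % T/C, mean of three experiments with six dishes.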

[8] = test system: MDA-MB-231; assay: Effect on [3H]thymidine incorporation into MDA-MB 231 human breast cancer cells at 5x10E-6M; assay type: functional; procedure, shortened: as §2
[9] = test system: MCF7; assay: Effect on hormone-dependent MCF-7 human breast cancer cell proliferation at 1x10E-5 M; assay type: functional; procedure, shortened: as §3
[10] = test system: MCF7; assay: Effect on [3H]-thymidine incorporation into MCF-7 human breast cancer cells at 1x10E-5 M; assay type: functional; procedure, shortened: as §2
[11] = test system: MCF7; assay: Effect on hormone-dependent MCF-7 human breast cancer cell proliferation at 1x10E-6M; assay type: functional; procedure, shortened: as §3
[12] = test system: MCF7; assay: Effect on [3H]thymidine incorporation into MCF-7 human breast cancer cells at 1x10E-6M; assay type: functional; procedure, shortened: as §2
[13] = test system: MDA-MB-231; assay: Cytostatic effect on hormone-independent MDA-MB 231 human breast cancer cell proliferation at 1x10E-5 M; assay type: functional; procedure, shortened: as §3
[14] = test system: MCF7; assay: Effect on [3H]thymidine incorporation into MCF-7 human breast cancer cells at 1x10E-5 M; assay type: functional; procedure, shortened: as §2
[15] = target: T2, Estrogen receptor (Mus musculus) (UniProt O08537+P19785); assay: (§4) Estrogenic activity in uterotrophic assay in immature mice at 2 ug subcutaneous dose; assay type: functional
T2 sequence (O08537 whole entry, looked up): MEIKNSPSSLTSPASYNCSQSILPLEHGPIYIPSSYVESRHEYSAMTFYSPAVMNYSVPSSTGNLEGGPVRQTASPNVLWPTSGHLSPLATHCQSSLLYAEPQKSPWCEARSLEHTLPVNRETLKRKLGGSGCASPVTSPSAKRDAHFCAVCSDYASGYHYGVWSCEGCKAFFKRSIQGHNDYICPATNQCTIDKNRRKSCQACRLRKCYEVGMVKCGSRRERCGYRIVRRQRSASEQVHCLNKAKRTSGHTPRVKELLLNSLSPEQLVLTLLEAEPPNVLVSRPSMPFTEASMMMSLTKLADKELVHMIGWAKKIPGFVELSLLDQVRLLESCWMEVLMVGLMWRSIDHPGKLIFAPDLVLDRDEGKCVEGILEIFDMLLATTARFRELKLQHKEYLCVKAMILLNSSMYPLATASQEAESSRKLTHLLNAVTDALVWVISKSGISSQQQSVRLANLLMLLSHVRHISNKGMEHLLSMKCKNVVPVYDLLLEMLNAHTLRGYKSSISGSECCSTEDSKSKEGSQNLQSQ
T2 sequence (P19785 whole entry, looked up): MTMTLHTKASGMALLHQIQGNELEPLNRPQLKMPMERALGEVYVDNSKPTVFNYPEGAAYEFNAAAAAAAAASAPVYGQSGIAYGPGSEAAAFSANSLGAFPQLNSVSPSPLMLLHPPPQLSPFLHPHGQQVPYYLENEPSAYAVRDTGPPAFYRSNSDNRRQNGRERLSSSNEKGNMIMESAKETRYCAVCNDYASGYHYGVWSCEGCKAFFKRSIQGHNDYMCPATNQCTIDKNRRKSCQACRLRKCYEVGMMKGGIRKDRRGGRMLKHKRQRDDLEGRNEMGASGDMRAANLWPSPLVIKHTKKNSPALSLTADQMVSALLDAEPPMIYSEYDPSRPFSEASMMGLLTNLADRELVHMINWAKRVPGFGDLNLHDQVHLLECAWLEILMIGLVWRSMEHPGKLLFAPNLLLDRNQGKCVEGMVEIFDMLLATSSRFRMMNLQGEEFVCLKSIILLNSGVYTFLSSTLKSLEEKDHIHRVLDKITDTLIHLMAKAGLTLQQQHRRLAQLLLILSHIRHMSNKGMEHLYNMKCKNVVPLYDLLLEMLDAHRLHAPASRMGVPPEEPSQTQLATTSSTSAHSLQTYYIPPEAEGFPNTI
Procedure, shortened: (§5)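 Immature female NMRI mice, 20 days old, in groups of 6-10, were dosed sc once daily for three consecutive days. Compounds were given in PEG/0.9% saline 1:1; vehicle controls were included. Animals were killed 24 h after the last dose. Uteri were fixed in Bouin solution and the effect was taken as uterine dry weight (mg)/body weight (g) ×100, given as mean ± SD.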

[16] = target: T2, Estrogen receptor (Mus musculus); assay: (§6) Estrogenic activity in uterotrophic assay in immature mice at 50.0 ug subcutaneous dose; assay type: functional; procedure, shortened: as §5
[17] = target: T2, Estrogen receptor (Mus musculus); assay: (§7) Estrogenic activity in uterotrophic assay in immature mice at 10.0 ug subcutaneous dose; assay type: functional; procedure, shortened: as §5
[18] = target: T2, Estrogen receptor (Mus musculus); assay: as §4; assay type: functional; procedure, shortened: as §5; remark: listed apart in the source
[19] = target: T2, Estrogen receptor (Mus musculus); assay: (§8) Estrogenic activity in uterotrophic assay in immature mice at 250 ug subcutaneous dose; assay type: functional; procedure, shortened: as §5
[20] = target: T2, Estrogen receptor (Mus musculus); assay: as §6; assay type: functional; procedure, shortened: as §5; remark: listed apart in the source
[21] = target: T2, Estrogen receptor (Mus musculus); assay: as §8; assay type: functional; procedure, shortened: as §5; remark: listed apart in the source
[22] = target: T2, Estrogen receptor (Mus musculus); assay: as §7; assay type: functional; procedure, shortened: as §5; remark: listed apart in the source
[23] = target: T2, Estrogen receptor (Mus musculus); assay: Inhibition of 0.4 ug estrone-stimulated uterine growth in mice at 2 ug subcutaneous dose; assay type: functional
Procedure, shortened: (§9)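 Immature 20-day-old female NMRI mice received sc injections on three consecutive days. Each injection held 0.4 µg estrone plus the compound in PEG/saline 1:1. […] Significance was tested by Mann-Whitney U test.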

[24] = target: T3, Androgen receptor (Mus musculus) (UniProt P19091); assay: Relative effect on seminal vesicle weight in adult and castrated mice at 1000 ug dose; assay type: functional, tissue-based
T3 sequence (whole entry): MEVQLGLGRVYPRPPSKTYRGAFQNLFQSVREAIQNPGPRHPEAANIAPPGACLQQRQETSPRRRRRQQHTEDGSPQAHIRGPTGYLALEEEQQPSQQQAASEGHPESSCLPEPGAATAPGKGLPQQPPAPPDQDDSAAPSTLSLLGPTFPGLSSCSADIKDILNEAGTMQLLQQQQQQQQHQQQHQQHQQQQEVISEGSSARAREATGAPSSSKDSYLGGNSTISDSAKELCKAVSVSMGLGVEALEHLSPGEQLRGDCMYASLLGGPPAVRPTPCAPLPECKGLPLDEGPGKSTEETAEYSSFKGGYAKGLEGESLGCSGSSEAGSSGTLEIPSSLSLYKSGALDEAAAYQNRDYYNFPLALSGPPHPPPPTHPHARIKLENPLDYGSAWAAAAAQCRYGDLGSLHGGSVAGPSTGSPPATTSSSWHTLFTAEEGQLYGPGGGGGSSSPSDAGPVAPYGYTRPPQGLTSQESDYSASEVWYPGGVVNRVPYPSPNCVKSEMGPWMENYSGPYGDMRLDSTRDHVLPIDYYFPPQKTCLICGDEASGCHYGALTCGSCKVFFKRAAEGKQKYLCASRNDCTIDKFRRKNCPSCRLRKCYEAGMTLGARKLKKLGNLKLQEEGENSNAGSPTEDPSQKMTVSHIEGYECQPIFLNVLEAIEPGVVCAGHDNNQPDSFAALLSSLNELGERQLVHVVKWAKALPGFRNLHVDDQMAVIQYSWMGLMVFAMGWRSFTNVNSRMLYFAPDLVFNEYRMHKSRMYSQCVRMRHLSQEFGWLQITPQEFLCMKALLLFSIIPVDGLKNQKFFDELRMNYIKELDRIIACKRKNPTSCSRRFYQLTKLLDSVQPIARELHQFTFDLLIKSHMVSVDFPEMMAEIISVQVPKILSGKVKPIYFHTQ
Procedure, shortened: (§10)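 Adult male mice, 23–25 g, six per group, were used intact or castrated via the scrotal route under ether 5 days before the test. Castrates received 0.3 mg testosterone propionate daily. Compounds were injected daily in olive oil for nine days. Seminal vesicles were taken 24 h later, fixed in Bouin solution, dried overnight at 100 °C and weighed. Result is organ mg/body g ×100; % inhibition = [1 − treated/control] × 100.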

[25] = target: T3, Androgen receptor (Mus musculus); assay: Relative effect on seminal vesicle weight in adult and castrated mice at 100 ug dose; assay type: functional, tissue-based; procedure, shortened: as §10
[26] = target: T3, Androgen receptor (Mus musculus); assay: Relative effect on seminal vesicle weight in adult and castrated mice at 10 ug dose; assay type: functional, tissue-based; procedure, shortened: as §10
[27] = test system: MDA-MB-231; assay: Cytostatic effect on hormone-independent MDA-MB 231 human breast cancer cell proliferation at 1x10E-6M; assay type: functional; procedure, shortened: as §3
[28] = target: T3, Androgen receptor (Mus musculus); assay: Inhibition of seminal vesicle weight in intact mice at 100 ug
[29] = target: T3, Androgen receptor (Mus musculus); assay: Inhibition of seminal vesicle weight in intact mice at 10.0 ug
[30] = target: T3, Androgen receptor (Mus musculus); assay: as above; remark: listed apart in the source
[31] = target: T2, Estrogen receptor (Mus musculus); assay: (§11) Estrogenic activity in uterotrophic assay in immature mice at 125 ug subcutaneous dose; assay type: functional; procedure, shortened: as §5
[32] = target: T2, Estrogen receptor (Mus musculus); assay: (§12) Estrogenic activity in uterotrophic assay in immature mice at 40.0 ug subcutaneous dose; assay type: functional; procedure, shortened: as §5
[33] = target: T2, Estrogen receptor (Mus musculus); assay: as §12; assay type: functional; procedure, shortened: as §5; remark: listed apart in the source
[34] = target: T2, Estrogen receptor (Mus musculus); assay: as §11; assay type: functional; procedure, shortened: as §5; remark: listed apart in the source
[35] = target: T2, Estrogen receptor (Mus musculus); assay: Inhibition of 0.4 ug estrone-stimulated uterine growth in mice at 40.0 ug subcutaneous dose; assay type: functional; procedure, shortened: as §9
[36] = target: T2, Estrogen receptor (Mus musculus); assay: Inhibition of 0.4 ug estrone-stimulated uterine growth in mice at 125 ug subcutaneous dose; assay type: functional; procedure, shortened: as §9

| Compound | RBA [2] | RBA [3] | RBA [4] | T/C [5] | T/C [6] | T/C [7] | T/C [8] | T/C [9] | T/C [11] | T/C [12] | T/C [13] | T/C [14] | Effect [15] | Effect [18] | inhibition [23] | T/C [27] | other results |
| --- | --- | --- | --- | --- | --- | --- | --- | --- | --- | --- | --- | --- | --- | --- | --- | --- | --- |
| CC(=O)Oc1ccc2c(c1)CCn1c-2cc2cc(OC(C)=O)ccc21 | 2 | < 0.01 | – | – | – | – | – | – | – | – | – | – | – | – | – | – | relative binding affinity (RBA) [1]: < 0.01 |
| CCc1cc2cc(OC(C)=O)ccc2c2cc3ccc(OC(C)=O)cc3n12 | 1.5 | < 0.01 | 0.01 | 3% | 80% | 8% | 7% | 5% | 75% | 70% | – | – | – | – | – | – | T/C [10]: 3% |
| CC(=O)Oc1ccc2c(c1)CC(C)n1c-2cc2cc(OC(C)=O)ccc21 (stereo not given) | 12 | 0.01 | 0.2 | 5% | 65% | 10% | 10% | 7% | – | 36% | 5% | 2% | 21.2 | 52.6 | -8% | 78% | Effect [16]: 53.3; Effect [17]: 56; Effect [19]: 61.1; Effect [20]: 61.2; Effect [21]: 72.2; Effect [22]: 26.3; Relative seminal vesicle weight [24]: 45.2; Relative seminal vesicle weight [25]: 145; Relative seminal vesicle weight [26]: 195; inhibition [28]: 27%; inhibition [29]: 1%; inhibition [30]: 1% |
| CCC1Cc2cc(OC(C)=O)ccc2-c2c(C=O)c3cc(OC(C)=O)ccc3n21 (stereo not given) | 4.6 | < 0.01 | 0.03 | 7% | – | – | – | 13% | 55% | 41% | 14% | 3% | 14.5 | 48.2 | 19.6% | 75% | Effect [31]: 54.7; Effect [32]: 38.2; Effect [33]: 54.7; Effect [34]: 56; inhibition [35]: 2.6%; inhibition [36]: 2.7% |
